Experimental data collected from several papers.
Protocols differ between the studies behind these lines.
Organism: Acinetobacter baumannii
Observed: microbial growth

CCCCCCC#Cc1cncc(-c2nnc(SCc3ccc([N+](=O)[O-])o3)n2CCCN)c1
MIC (broth dilution; ATCC17978): 32 µg/mL

CC1(C)S[C@@H]2[C@H](NC(=O)[C@H](N)c3ccccc3)C(=O)N2[C@H]1C(=O)O
MIC (broth dilution; ATCCBAA1605): > 64 µg/mL

CCCCCCC#Cc1cncc(-c2nnc(SCc3cc([N+](=O)[O-])cc([N+](=O)[O-])c3)n2CCOC2OC(CN)C(O)C2O)c1 (stereo not shown)
MIC (broth dilution; ATCC17978): 64 µg/mL

C[C@@H](O)[C@H]1C(=O)N2C(C(=O)O)=C(S[C@@H]3CN[C@H](C(=O)N(C)C)C3)[C@H](C)[C@H]12
MIC (broth dilution; ATCC19606): 0.5 µg/mL

CCCCCCCCN=c1ccn(CCCCCCCCCCn2ccc(=NCCCCCCCC)cc2)cc1
MIC (ATCC17978): 1 µM

CCCCCCC#Cc1cncc(-c2nnc(SCc3cc([N+](=O)[O-])cc([N+](=O)[O-])c3)n2C2CCNCC2)c1
MIC (broth dilution; ATCC17978): 64 µg/mL

CNC(C)C1CCC(N)C(OC2C(N)CC(N)C(OC3OCC(C)(O)C(NC)C3O)C2O)O1 (stereo not shown)
MIC (broth dilution; ATCCBAA1605): > 64 µg/mL

N[C@@H](Cc1c[nH]c2ccc(Cl)cc12)C(=O)O
MIC (ATCC17978; 18 h): > 200 µM

Nc1nc(-c2ccc3nc(-c4cc(C(F)(F)F)cc(C(F)(F)F)c4)[nH]c3c2)c[nH]1
MIC (broth dilution; AB5075): 50 µM

[H]/N=C(\N/C(=N/[H])NCCCCCCNC(=N)NC(=N)Nc1ccc(Cl)cc1)Nc1ccc(Cl)cc1
MIC (ATCC17978): 8 µM
